Measurements from ChEMBL document CHEMBL1145978, “New N-n-propyl-substituted 3-aryl- and 3-cyclohexylpiperidines as partial agonists at the D4 dopamine receptor” (J Med Chem, 2003).

Experiments:
D(2) dopamine receptor [1] = molecular target: T1, D(2) dopamine receptor (Bos taurus, UniProt P20288); assay: Affinity for Dopamine receptor D2 using [3H]-YM-09151-2 was carried out on bovine striatal membrane preparations; parameters: species or system Striatum
In short: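 Competition binding on bovine striatal membranes: homogenised in Tris 50, EDTA 1, CaCl2 1.5, MgCl2 4, KCl 5, NaCl 120 mM, pH 7.4; centrifuged 48 000 g, 20 min, 4 °C, washed, used at ~1.25 mg wet tissue/mL. 0.1 nM [3H]-YM-09-151-2 (Kd 0.4 nM), 60 min at 30 °C, duplicates; nonspecific with 2 mM DA; vacuum filtration; Ki from IC50.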

D(2) dopamine receptor [2] = molecular target: T1, D(2) dopamine receptor; assay: Affinity for Dopamine receptor D2 using [3H]YM-09151-2 was carried out on bovine retinal membrane preparations (high-affinity); parameters: species or system Retina
In short: (§1)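 Retinal membranes were prepared in Tris/EDTA/Ca/Mg/K/NaCl saline, pH 7.4, at about 4 mg wet tissue/mL. They were incubated with 0.1 nM [3H]-YM-09-151-2 at 30 °C for 60 min, in duplicate, with 2 mM DA defining nonspecific binding, followed by rapid filtration. Displacement curves were fitted to a two-site model, giving high- and low-affinity Ki from IC50 using Kd 0.4 nM.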

D(2) dopamine receptor [3] = molecular target: T1, D(2) dopamine receptor; assay: Affinity for Dopamine receptor D2 using [3H]YM-09151-2 was carried out on bovine retinal membrane preparations (low-affinity); parameters: species or system Retina; in short: as §1
D(1A) dopamine receptor = D(1A) dopamine receptor (Bos taurus, UniProt Q95136); assay: Affinity for Dopamine receptor D1 using [3H]SCH-23390 was carried out on bovine retinal membrane preparations; parameters: species or system Retina
D(1A) dopamine receptor, sequence (Q95136 whole entry): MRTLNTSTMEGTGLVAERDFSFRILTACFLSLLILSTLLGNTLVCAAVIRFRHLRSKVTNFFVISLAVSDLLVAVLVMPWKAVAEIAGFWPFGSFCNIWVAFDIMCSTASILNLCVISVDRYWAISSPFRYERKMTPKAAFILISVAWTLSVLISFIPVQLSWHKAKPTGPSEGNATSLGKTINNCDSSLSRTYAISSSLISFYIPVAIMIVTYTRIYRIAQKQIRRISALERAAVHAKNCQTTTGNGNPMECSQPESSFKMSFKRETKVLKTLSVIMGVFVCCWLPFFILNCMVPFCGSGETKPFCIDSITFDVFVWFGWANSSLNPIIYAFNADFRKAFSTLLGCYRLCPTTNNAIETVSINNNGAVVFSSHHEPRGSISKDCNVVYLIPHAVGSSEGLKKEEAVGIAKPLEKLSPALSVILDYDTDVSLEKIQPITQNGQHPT
In short: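 Bovine retinal membranes were homogenized in Tris 50 mM, EDTA 1, CaCl2 1.5, MgCl2 4, KCl 5, NaCl 120 mM, pH 7.4, and used at about 4 mg wet tissue/mL. They were incubated with 0.5 nM [3H]-SCH23390 for 20 min at 30 °C, in duplicate. Nonspecific binding was set with 2 mM DA, and bound ligand was separated by vacuum filtration. Ki was derived from IC50 using Kd 2 nM.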

T1 sequence (P20288 whole entry): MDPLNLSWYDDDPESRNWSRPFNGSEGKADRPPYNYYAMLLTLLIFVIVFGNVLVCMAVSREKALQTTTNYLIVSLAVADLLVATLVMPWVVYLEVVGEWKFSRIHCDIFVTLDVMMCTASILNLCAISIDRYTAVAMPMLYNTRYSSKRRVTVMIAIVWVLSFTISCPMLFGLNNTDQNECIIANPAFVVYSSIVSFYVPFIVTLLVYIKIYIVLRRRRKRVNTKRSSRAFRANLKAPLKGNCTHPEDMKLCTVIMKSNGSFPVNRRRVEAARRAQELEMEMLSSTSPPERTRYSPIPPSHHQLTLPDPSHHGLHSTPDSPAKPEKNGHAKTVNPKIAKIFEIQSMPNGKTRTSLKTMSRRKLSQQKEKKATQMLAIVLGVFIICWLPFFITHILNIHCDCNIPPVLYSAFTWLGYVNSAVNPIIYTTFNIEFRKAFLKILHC

Row | SMILES | Ki (D(2) dopamine receptor [1]) | Ki (D(2) dopamine receptor [2]) | Ki (D(2) dopamine receptor [3]) | Ki (D(1A) dopamine receptor)
1 | CCCN1CCCC(c2ccc(C)cc2)C1 (centres undefined) | 13.8 µM | 0.044 µM | 35.4 µM | > 10 µM
2 | CCCN1CCCC(c2cccc(C)c2)C1 (centres undefined) | – | 0.042 µM | 15.9 µM | > 10 µM
3 | CCCN1CCCC(c2ccccc2)C1 (centres undefined) | 10.8 µM | 0.039 µM | 43.7 µM | > 10 µM
4 | CCCN1CCCC(c2ccccc2C)C1 (centres undefined) | 1.51 µM | 0.449 µM | 26.7 µM | > 10 µM
5 | CCCN1CCCC(c2ccc(C)c(C)c2)C1 (centres undefined) | 8.1 µM | 0.027 µM | 7.6 µM | > 10 µM

Further lines, with some results ahead:

Row | Ki (D(2) dopamine receptor [1]) | SMILES | Ki (D(2) dopamine receptor [2]) | Ki (D(2) dopamine receptor [3]) | Ki (D(1A) dopamine receptor)
6 | 0.42 µM | CCCN1CCCC(C2CCCCC2C)C1 (centres undefined) | 0.026 µM | 43.2 µM | > 10 µM
7 | 14.4 µM | CCCN1CCCC(C2CCCCC2)C1 (centres undefined) | 0.004 µM | 24.9 µM | > 10 µM
8 | 20 µM | CCCN1CCCC(C2CCC(C)CC2)C1 (centres undefined) | 0.004 µM | 64 µM | > 10 µM
9 | 10 µM | CCCN1CCCC(C2CCCC(C)C2)C1 (centres undefined) | 0.005 µM | 27 µM | > 10 µM
10 | 18.3 µM | Cc1cccc(C(=O)NCN2CCN(c3ccccc3C#N)CC2)c1 [PD-168,077] | 0.025 µM | 6.3 µM | > 10 µM
